Laboratory results as given in PubChem BioAssay AID504788 (Broad Institute, 2011).
Results filed as inconclusive are left out. Active and inactive are the calls of the source.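 The calls were made as follows: active = compound lowers the viability signal with a fitted half-maximal concentration within ten times the top dose, every run; inconclusive = runs disagree, poor fit, or flat partial inhibition; inactive = the rest.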

test system: not listed separately; assay: HMLE_shECad viability reduction – cell-based, CellTiter-Glo luminescence, dry powder, set 7, dose response (AID 504788); conditions: HMLE_shECad viability, CellTiter-Glo luminescence, 72 h; at 19.5 µM (top of the series)
Procedure, shortened: (§1)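 System: HMLE_shECad breast CSC surrogate cells | Quantity: 2000 cells per well | Detection: CellTiter-Glo luminescence, reagent diluted 1:3 in PBS, 12 min | Medium: Serum-free CSC medium | Schedule: ≥4 h settling, ~72 h compound exposure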

Row | SMILES | activity change, negative = inhibition
1 | O=C(COc1ccc(Cl)cc1Cl)NC1=NCCS1 | -3.83% (inactive)
2 | N#Cc1ccccc1/C=C/C(=O)NC1=NCCS1 | -13.1% (inactive)
3 | CCc1ccc(/C=C/C(=O)NC2=NCCS2)cn1 | 1.08% (inactive)
4 | O=C(COc1ccc(Cl)cc1Cl)N/N=C/c1ccccc1 | 3.46% (inactive)
5 | N#Cc1cccc(/C=C/C(=O)NC2=NCCS2)c1 | 0.158% (inactive)
6 | CC(C)c1ccc(/C=C/C(=O)N2CC(F)(F)C2)cc1 | -4.76% (inactive)
7 | O=C(c1ccc(COc2ccccc2)o1)N1CC(F)(F)C1 | 1.55% (inactive)
8 | CC(C)c1ccc(C#CC(=O)NC2=NCCS2)cc1 | -4.05% (inactive)
9 | COc1cc(OC(C)C)ccc1/C=C/C(=O)NC1=NCCS1 | -1.34% (inactive)
10 | CN(C)C(=N)N=C(N)N | 6.34% (inactive)
11 | c1c[nH]c(-c2ccn[nH]2)c1 | 5% (inactive)
12 | O=C(c1ccc(COc2ccccc2)o1)n1ccc(-c2ccc[nH]2)n1 | 7.35% (inactive)
13 | Cc1cccc(/C=C/C(=O)NC2=NCCS2)c1 | 6.76% (inactive)
14 | O=C(O)COc1ccc(Cl)cc1Cl | -2.16% (inactive)
15 | Cc1csc(NC(=O)c2ccc(COc3cccnc3)o2)n1 | -5.96% (inactive)
16 | O=C(COc1ccc(Cl)cc1Cl)n1ccc(-c2ccc[nH]2)n1 | 7.33% (inactive)

test system: HMLE_shECad viability, CellTiter-Glo luminescence, 72 h; assay: as above; conditions: not given
Procedure, shortened: as §1

Row | SMILES | AC50 [µM]
17 | COc1cccc2c1C(=O)c1c(O)c3c(c(O)c1C2=O)C[C@@](O)(C(=O)CO)C[C@@H]3OC1C[C@H](N)[C@H](O)[C@H](C)O1 (stereo not given in full) | 0.053
18 | O=C(/C=C/c1ccc(-c2ccccc2)nc1)NC1=NCCS1 | 29
19 | Cc1ccnc(NCc2cccc(C(=O)Nc3nc(C)cs3)c2)c1 | 17.7
20 | Cc1csc(NC(=O)c2ccc(COc3ccncc3)o2)n1 | 20
21 | Cc1csc(NC(=O)c2cccc(COc3cccc(Cl)c3)c2)n1 | 1.11
22 | Cc1csc(NC(=O)COc2ccc(Cl)cc2Cl)n1 | 28.9
23 | CC(C)c1ccc(/C=C/C(=O)n2ccc(-c3ccc[nH]3)n2)cc1 | 15.6
24 | Cc1csc(NC(=O)c2cccc(COc3cccc(F)c3)c2)n1 | 0.705
25 | Cc1csc(NC(=O)c2cccc(COc3ccccc3F)c2)n1 | 1.93
26 | COc1cc([C@@H]2c3cc4c(cc3[C@@H](OC3OC5COC(C)OC5C(O)C3O)[C@H]3COC(=O)[C@H]23)OCO4)cc(OC)c1O (stereo not given in full) | 2.95
27 | COc1cc(C(C)C)ccc1/C=C/C(=O)NC1=NCCS1 | 30.6
28 | Cc1cccc(NCc2cccc(C(=O)Nc3nc(C)cs3)c2)n1 | 21.1
29 | Cc1csc(NC(=O)c2cccc(CNc3ncccc3F)c2)n1 | 22.9
30 | Cc1cccc(NCc2ccc(C(=O)Nc3nc(C)cs3)o2)n1 | 18
31 | Cc1csc(NC(=O)c2ccc(COc3ncccc3F)o2)n1 | 22.7
32 | Cc1csc(NC(=O)c2ccc(COc3cccc(OC(F)(F)F)c3)o2)n1 | 0.895
33 | Cc1cccc(OCc2cccc(C(=O)Nc3nc(C)cs3)c2)c1 | 2.74
34 | Cc1cccc(OCc2ccc(C(=O)Nc3nc(C)cs3)o2)n1 | 18.7
35 | O=C(COc1c(Cl)cc(Cl)cc1Cl)N/N=C/c1ccc[nH]1 | 1.7
